In ChEMBL document CHEMBL5316309, “Discovery of BAY-390, a Selective CNS Penetrant Chemical Probe as Transient Receptor Potential Ankyrin 1 (TRPA1) Antagonist” (J Med Chem, 2023):
In brackets after ≈: the same amount, converted by molar mass. Activity calls are given as the source filed them.

Assays:
[1] = Mutagenecity in Salmonella typhimurium by Ames test; type: toxicity; settings: salmonella sp.
[2] = Lipophilicity, logD of compound; type: physicochemical; settings: octanol/water
[3] = Solubility of the compound in PBS buffer at pH 6.5; type: physicochemical
[4] = molecular target: Transient receptor potential cation channel subfamily A member 1 (Homo sapiens, UniProt O75762); assay: Antagonist activity at human wildtype TRPA1 channel expressed in CHO-K1 cells tagged with GCaMP6 by measuring calcium flux measured after […] by FLIPR tetra analysis; type: cell-based
[5] = Fraction unbound in human; type: ADME
[6] = Fraction unbound in mouse; type: ADME, organism-based; settings: in vivo
[7] = Metabolic stability in rat hepatocytes; type: ADME, cell-based, Hepatocyte
[8] = Metabolic stability in rat blood assessed as clearance; type: ADME, tissue-based
[9] = Permeability form apical to basolateral side in human Caco2 cells; type: ADME, cell-based; settings: caco-2
[10] = Efflux ratio of permeability in human Caco2 cells; type: ADME, cell-based; settings: caco-2
[11] = Fraction unbound in Sprague-Dawley rat; type: ADME
Rattus norvegicus [12] = assay: Protective activity in cinnamaldehyde induced nocifensive behaviour Sprague-Dawley rat model assessed as reduction in number of flinches treated with cinnamaldehyde followed compound addition at 3 to 30 mg/kg, po measured after 1 hr measured by Dunnert's post hoc test; type: functional, organism-based; settings: dose 3-30 mg/kg
Summary of the method: (§1)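 Male Sprague Dawley rats, 175–200 g, dosed orally in 10% DMSO/40% Solutol/50% water 1 h before intraplantar injection of 50 μL cinnamaldehyde at 5 mM. Flinch number and licking duration scored blinded for 5 min. One-way ANOVA with Dunnett versus vehicle.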

Rattus norvegicus [13] = assay: Protective activity in cinnamaldehyde induced nocifensive behaviour Sprague-Dawley rat model assessed as reduction in paw licking treated with cinnamaldehyde followed compound addition at 3 to 30 mg/kg, po measured after 1 hr measured by Dunnert's post hoc test; type: functional, organism-based; settings: dose 3-30 mg/kg; summary of the method: as §1
Plasma [14] = assay: Free plasma concentration in cinnamaldehyde induced nocifensive behaviour Sprague-Dawley rat model treated with cinnamaldehyde followed compound addition at 3 to 30 mg/kg, po measured after 1 hr; type: functional; settings: dose 3-30 mg/kg
Summary of the method: (§2)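 Free plasma level taken 1 h after oral dosing (3, 10, 30 mg/kg) in the rat intraplantar cinnamaldehyde nocifensive model.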

Plasma [15] = assay: Free plasma concentration in cinnamaldehyde induced nocifensive behaviour Sprague-Dawley rat model at 10 mg/kg, po; type: functional; settings: time 1 hrs; summary of the method: as §2
Plasma [16] = assay: Free plasma concentration in cinnamaldehyde induced nocifensive behaviour Sprague-Dawley rat model treated at 3 to 30 mg/kg, po for 1 hr followed by cinnamaldehyde addition; type: functional; settings: dose 3-30 mg/kg; summary of the method: as §2
Rattus norvegicus [17] = assay: Reversal of complete Freund's adjuvant induced mechanical hyperalgesia in Sprague-Dawley rat assessed as paw withdrawal threshold treated with CFA for 24 hrs followed by compound addition at 3 to 30 mg/kg, po measured after 2 to 4 hrs by Dunnett's post hoc test; type: functional, organism-based; settings: dose 3-30 mg/kg, time 2-4 hrs
Summary of the method: (§3)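 Male Sprague Dawley rats, 175–200 g, given intraplantar CFA in one hind paw. Oral dose once 24 h later in 10% DMSO/40% Solutol/50% water. Paw withdrawal threshold to pressure measured blinded on CFA and contralateral paws before CFA, at 24 h (predrug) and 2 and 4 h postdose. Two-way repeated-measures ANOVA, then Dunnett versus vehicle.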

Rattus norvegicus [18] = assay: Anti-inflammatory activity in complete Freund's adjuvant induced mechanical hyperalgesia in Sprague-Dawley rat assessed as reduction of mechanical hyperalgesia treated with CFA for 24 hrs followed by compound addition at 10 to 30 mg/kg, po measured after 2 hrs by Dunnett's post hoc test; type: functional, organism-based; settings: dose 10-30 mg/kg; summary of the method: as §3
Rattus norvegicus [19] = assay: Anti-inflammatory activity in complete Freund's adjuvant induced mechanical hyperalgesia in Sprague-Dawley rat assessed as reduction of mechanical hyperalgesia treated with CFA for 24 hrs followed by compound addition at 30 mg/kg, po measured after 4 hrs by Dunnett's post hoc test; type: functional, organism-based; summary of the method: as §3
Plasma [20] = assay: Free plasma concentration in cinnamaldehyde induced nocifensive behaviour Sprague-Dawley rat treated with CFA for 24 hrs followed by compound addition at 3 mg/kg, po measured after 4.5 hrs; type: functional
Summary of the method: (§4)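 Unbound plasma level taken 4.5 h after oral dosing (3, 10, 30 mg/kg), given 24 h after intraplantar CFA in rats.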

Plasma [21] = assay: Free plasma concentration in cinnamaldehyde induced nocifensive behaviour Sprague-Dawley rat treated with CFA for 24 hrs followed by compound addition at 10 mg/kg, po measured after 4.5 hrs; type: functional; summary of the method: as §4
Plasma [22] = assay: Free plasma concentration in cinnamaldehyde induced nocifensive behaviour Sprague-Dawley rat treated with CFA for 24 hrs followed by compound addition at 30 mg/kg, po measured after 4.5 hrs; type: functional; summary of the method: as §4
Rattus norvegicus [23] = assay: Antiallodynic activity against spinal nerve ligation neuropathic pain Sprague-Dawley rat model assessed as reversal of mechanical allodynia administered at 90 mg/kg, po bid measured after 6 days post SNL surgery; type: functional, organism-based; settings: time 6.0 day
Rattus norvegicus [24] = assay: Antiallodynic activity against spinal nerve ligation neuropathic pain Sprague-Dawley rat model assessed as reversal of mechanical allodynia administered at 30 mg/kg, po bid for 10 days from day 15 to day 24 post SNL surgery; type: functional, organism-based; settings: time <= 10.0 day
Summary of the method: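 Male Sprague Dawley rats, 100–120 g, had spinal nerve ligation under isoflurane. Oral dosing b.i.d. on days 15–24 post surgery in DMSO/Solutol/water 10/40/50 at 5 mL/kg; gabapentin 30 mg/kg q.d. as control. Von Frey up-and-down thresholds, blinded, on both hind paws at day 11 (baseline) and days 15, 18, 21, 24, 2 h after morning dose. Kruskal–Wallis with Dunn versus vehicle.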

Plasma [25] = assay: Unbound plasma concentration in spinal nerve ligation neuropathic pain Sprague-Dawley rat model administered at 30 mg/kg, po bid for 10 days from day 15 to day 24 post SNL surgery measured after […] of last dose; type: functional; settings: time 242.5 hrs
Plasma [26] = assay: Unbound plasma concentration in spinal nerve ligation neuropathic pain Sprague-Dawley rat model administered at 90 mg/kg, po bid for 10 days from day 15 to day 24 post SNL surgery measured after […] of last dose; type: functional; settings: time 242.5 hrs
[27] = Fraction unbound in guniea pig; type: ADME, Cavia porcellus; settings: guinea pig
[28] = Unbound brain concentration in spinal nerve ligation neuropathic pain Sprague-Dawley rat model administered at 30 mg/kg, po bid for 10 days from day 15 to day 24 post SNL surgery measured after 2 to 8 hrs of last dose
[29] = Unbound brain concentration in spinal nerve ligation neuropathic pain Sprague-Dawley rat model administered at 90 mg/kg, po bid for 10 days from day 15 to day 24 post SNL surgery measured after 2 to 8 hrs of last dose

Sequence of Transient receptor potential cation channel subfamily A member 1 (O75762 whole entry): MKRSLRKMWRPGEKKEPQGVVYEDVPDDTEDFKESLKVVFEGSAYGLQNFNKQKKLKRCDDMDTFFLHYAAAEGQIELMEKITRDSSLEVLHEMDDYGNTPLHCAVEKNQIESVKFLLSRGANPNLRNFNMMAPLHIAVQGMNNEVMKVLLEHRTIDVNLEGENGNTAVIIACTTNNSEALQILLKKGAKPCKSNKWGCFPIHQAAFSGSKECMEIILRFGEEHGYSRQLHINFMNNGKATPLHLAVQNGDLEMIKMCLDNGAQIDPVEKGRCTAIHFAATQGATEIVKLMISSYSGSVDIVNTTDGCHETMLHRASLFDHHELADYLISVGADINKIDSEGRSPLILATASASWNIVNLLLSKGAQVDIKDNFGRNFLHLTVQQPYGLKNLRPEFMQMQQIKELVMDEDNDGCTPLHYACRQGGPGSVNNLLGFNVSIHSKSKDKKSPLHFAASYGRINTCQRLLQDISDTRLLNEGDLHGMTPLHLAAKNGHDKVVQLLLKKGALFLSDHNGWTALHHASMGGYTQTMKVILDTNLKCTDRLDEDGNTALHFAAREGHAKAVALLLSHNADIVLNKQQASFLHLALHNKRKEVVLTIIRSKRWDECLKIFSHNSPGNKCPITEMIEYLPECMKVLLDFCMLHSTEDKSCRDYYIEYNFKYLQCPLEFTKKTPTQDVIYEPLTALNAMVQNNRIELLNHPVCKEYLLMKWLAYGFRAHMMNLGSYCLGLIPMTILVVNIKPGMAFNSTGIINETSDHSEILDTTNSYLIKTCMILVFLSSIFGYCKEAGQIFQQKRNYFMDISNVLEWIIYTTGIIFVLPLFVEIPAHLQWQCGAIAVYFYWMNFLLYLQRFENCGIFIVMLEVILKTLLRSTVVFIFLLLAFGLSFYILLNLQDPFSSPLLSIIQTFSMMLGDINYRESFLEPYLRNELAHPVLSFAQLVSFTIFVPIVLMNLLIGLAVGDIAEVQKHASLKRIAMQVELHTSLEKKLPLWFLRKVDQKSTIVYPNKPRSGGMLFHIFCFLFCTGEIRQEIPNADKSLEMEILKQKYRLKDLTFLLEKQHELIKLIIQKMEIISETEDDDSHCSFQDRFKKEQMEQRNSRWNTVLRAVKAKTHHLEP

**Q.** For `O[C@]1(C(F)(F)F)CCCC[C@H]1Nc1ccc(F)cc1` [BAY-390], which Activity [1] is on record?
**A.** The Activity was “Non-Toxic”.

**Q.** What about the logD [2] of the same molecule?
**A.** The logD was 3.

**Q.** What about the solubility [3] of the same molecule?
**A.** The solubility was 56 µg/mL (≈ 202 µM).

**Q.** What about the IC50 [4] of the same molecule?
**A.** Its IC50 is 35 nM.

**Q.** What about the fraction unbound [5] of the same molecule?
**A.** The fraction unbound was 0.12.

**Q.** What about the fraction unbound [6] of the same molecule?
**A.** The fraction unbound was 0.081.

**Q.** What about the Stability [7] of the same molecule?
**A.** The Stability was “Stable”.

**Q.** What about the CL [8] of the same molecule?
**A.** The CL was 40 mL/min/kg.

**Q.** What about the permeability [9] of the same molecule?
**A.** The permeability was 29.3 ×10⁻⁶ cm/s.

**Q.** What about the Ratio [10] of the same molecule?
**A.** The Ratio was 0.6.

**Q.** And the fraction unbound [11]?
**A.** The fraction unbound was 0.06.

**Q.** And the Activity (Rattus norvegicus [12])?
**A.** The Activity was “Active”.

**Q.** And the Activity (Rattus norvegicus [13])?
**A.** Its Activity is “Active”.

**Q.** And the “Cp(f)” value (Plasma [14])?
**A.** The value was 10 nM.

**Q.** And the “Cp(f)” value (Plasma [15])?
**A.** The value was 35 nM.

**Q.** And the “Cp(f)” value (Plasma [16])?
**A.** The value was 115 nM.

**Q.** What about the Activity (Rattus norvegicus [17]) of the same molecule?
**A.** The Activity was “Active”.

**Q.** What about the Activity (Rattus norvegicus [18]) of the same molecule?
**A.** Its Activity is “Active”.

**Q.** What about the Activity (Rattus norvegicus [19]) of the same molecule?
**A.** Its Activity is “Active”.

**Q.** And the “Cp(f)” value (Plasma [20])?
**A.** The value was 7 nM.

**Q.** And the “Cp(f)” value (Plasma [21])?
**A.** The value was 10 nM.

**Q.** And the “Cp(f)” value (Plasma [22])?
**A.** Its value is 103 nM.

**Q.** And the Activity (Rattus norvegicus [23])?
**A.** Its Activity is “Active”.

**Q.** What about the Activity (Rattus norvegicus [24]) of the same molecule?
**A.** Its Activity is “inactive”.

**Q.** What about the “Cp(f)” value (Plasma [25]) of the same molecule?
**A.** The value was 115 nM.

**Q.** And the “Cp(f)” value (Plasma [26])?
**A.** The value was 201 nM.

**Q.** What about the fraction unbound [27] of the same molecule?
**A.** The fraction unbound was 0.097.

**Q.** And the unbound brain concentration [28]?
**A.** The unbound brain concentration was 33 nM.

**Q.** What about the unbound brain concentration [29] of the same molecule?
**A.** Its unbound brain concentration is 61 nM.
